Assay results from ChEMBL document CHEMBL1139494, “In vitro and in vivo anti-leishmanial activity of triterpenoid saponins isolated from Maesa balansae and some chemical derivatives” (J Med Chem, 2005).
≈ marks a conversion by molar mass, not a printed value.

What was measured:
Leishmania infantum [1] = assay: (§1) Inhibitory concentration against intracellular amastigotes of Leishmania infantum; type: functional
How it was run: (§2)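 Mouse peritoneal macrophages elicited by intraperitoneal 2% potato starch and harvested ~24 h later in RPMI-1640. Each well held 3 × 10^4 macrophages plus 3 × 10^5 parasites with compound, final 0.5–32 µg/mL, in triplicate. After 5 days at 37 °C, Giemsa-stained intracellular amastigotes counted microscopically, expressed as percent reduction vs untreated; mean of three replicates.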

Leishmania infantum [2] = assay: as §1; type: functional, organism-based; how it was run: as §2
MRC5 = assay: Cytotoxic concentration against human lung fibroblast MRC-5 cells; type: functional
How it was run: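 Human lung fibroblasts grown in MEM + 5% heat-inactivated FCS, about 5000 cells/well, exposed to compound in triplicate. Viability read after 7 days with Alamar Blue fluorescent dye and expressed as percent reduction versus untreated wells. CC50 estimated from log-concentration plot; value is mean of three replicates.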

Leishmania infantum [3] = assay: Lowest dose (single subcutaneous administration) causing >90% reduction of liveramastigotes of Leishmania infantum in mouse; type: functional
How it was run: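 Male BALB/c mice given 10^7 L. infantum amastigotes (from spleen of infected donor hamster) intravenously via lateral tail vein on day 0, three per group. Single subcutaneous dose in isotonic saline (filter-sterilized, diluted from 2 mg/mL stock) given day 0. At 7 days post-treatment, Giemsa-stained liver impression smears scored for amastigotes per liver cell.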

[4] = Leishmania infantum, read-out: IC50

Row | Compound | IC90 (Leishmania infantum [1]) [µg/mL] | IC50 (Leishmania infantum [2]; [4]) [µg/mL] | CC50 (MRC5) [µg/mL] | Dose (Leishmania infantum [3]) [mg/kg] | DOSE (Leishmania infantum [3]) [mg/kg] | IC50 (Leishmania infantum [2]) [µg/mL]
1 | C[C@@H]1[C@H](O)[C@@H](C)/C=C/C=C/C=C/C=C/C=C/C=C/C=C/[C@H](O[C@@H]2O[C@H](C)[C@@H](O)[C@H](N)[C@@H]2O)C[C@@H]2O[C@](O)(C[C@@H](O)C[C@@H](O)[C@H](O)CC[C@@H](O)C[C@@H](O)CC(=O)O[C@H]1C)C[C@H](O)[C@H]2C(=O)O [AMPHOTERICIN B] | 0.373 (≈ 0.404 µM) | 0.285 (≈ 0.308 µM) | > 32 | >10 |  | 
2 | CC1(C)CC2C3=CCC4[C@@]5(C)CC[C@H](O)C(C)(C)C5CC[C@@]4(C)[C@]3(C)C[C@@H](O)[C@@]2(C=O)[C@@H](OC(=O)/C=C/c2ccccc2)[C@@H]1OC(=O)c1ccccc1 (stereo partly specified) | > 16 | 8 (≈ 11.1 µM) | 32 (≈ 44.3 µM) | >40 |  | 
3 | CC(=O)O[C@@H]1C[C@]2(C)C(=CCC3[C@@]4(C)CC[C@H](O)C(C)(C)C4CC[C@]32C)C2CC(C)(C)[C@@H](OC(=O)c3ccccc3)[C@H](OC(=O)/C=C/c3ccccc3)[C@@]21C=O (stereo partly specified) | > 32 | > 32 | > 32 |  |  | 
4 | C[C@@H]1OC(O[C@H]2C(O)[C@@H](O)C(CO)O[C@H]2OC2[C@H](O)C(C(=O)O)O[C@@H](O[C@H]3CC[C@@]4(C)C(CC[C@]5(C)C4CC[C@]46O[C@H](O)[C@]7(C4CC(C)(C)[C@@H](OC(=O)c4ccccc4)[C@@H]7OC(=O)/C=C/c4ccccc4)[C@H](O)C[C@]65C)C3(C)C)[C@H]2O[C@@H]2OC(CO)[C@@H](O)C(O)[C@@H]2O)C(OC2O[C@@H](C)[C@H](O)C(O)[C@@H]2O)[C@@H](O)C1O (stereo partly specified) | 0.012 (≈ 0.00782 µM) | 0.007 (≈ 0.00456 µM) | 0.5 (≈ 0.326 µM) | 0.2 |  | 
5 | C/C=C(/C)C(=O)O[C@H]1[C@H](OC(=O)/C=C\c2ccccc2)[C@@]23C(CC1(C)C)[C@]1(CCC4[C@@]5(C)CC[C@H](O[C@@H]6OC(C(=O)O)[C@@H](O)C(O[C@@H]7OC(CO)[C@H](O)C(O)[C@@H]7OC7O[C@@H](C)C(O)[C@H](O)C7OC7O[C@@H](C)[C@H](O)C(O)[C@@H]7O)[C@@H]6O[C@@H]6OC(CO)[C@@H](O)C(O)[C@@H]6O)C(C)(C)C5CC[C@@]4(C)[C@]1(C)C[C@H]2O)O[C@@H]3O (stereo partly specified) | 0.094 (≈ 0.0622 µM) | 0.023 (≈ 0.0152 µM) | 0.5 (≈ 0.331 µM) | >0.8 |  | 
6 | CC=C(C)C(=O)O[C@H]1[C@H](OC(=O)/C=C/c2ccccc2)[C@@]2(C=O)C(CC1(C)C)C1=CCC3[C@@]4(C)CC[C@H](O)C(C)(C)C4CC[C@@]3(C)[C@]1(C)C[C@H]2O (stereo partly specified) | > 32 | > 32 | > 32 |  |  | 
7 | CC1(C)CC2C3=CCC4[C@@]5(C)CC[C@H](O)C(C)(C)C5CC[C@@]4(C)[C@]3(C)C[C@@H](O)[C@@]2(C=O)[C@@H](OC(=O)/C=C\c2ccccc2)[C@@H]1OC(=O)c1ccccc1 (stereo partly specified) | > 32 | > 32 | > 32 |  |  | 
8 | STIBOGLUCONATE [listing 1 of 2 here] | > 32 |  | > 32 |  | > 40 | 
9 | C/C=C(/C)C(=O)O[C@H]1[C@H](OC(=O)CCc2ccccc2)[C@@]23C(CC1(C)C)[C@]1(CCC4[C@@]5(C)CC[C@H](O[C@@H]6OC(C(=O)O)[C@@H](O)C(O[C@@H]7OC(CO)[C@H](O)C(O)[C@@H]7OC7O[C@@H](C)C(O)[C@H](O)C7OC7O[C@@H](C)[C@H](O)C(O)[C@@H]7O)[C@@H]6O[C@@H]6OC(CO)[C@@H](O)C(O)[C@@H]6O)C(C)(C)C5CC[C@@]4(C)[C@]1(C)C[C@H]2O)O[C@@H]3O (stereo partly specified) | 0.03 (≈ 0.0198 µM) | 0.018 (≈ 0.0119 µM) | 0.6 (≈ 0.396 µM) |  |  | 
10 | C[C@@H]1OC(O[C@H]2C(O)[C@@H](O)C(CO)O[C@H]2OC2[C@H](O)C(C(=O)O)O[C@@H](O[C@H]3CC[C@@]4(C)C(CC[C@]5(C)C4CC[C@]46O[C@H](O)[C@]7(C4CC(C)(C)[C@@H](OC(=O)c4ccccc4)[C@@H]7OC(=O)CCc4ccccc4)[C@H](O)C[C@]65C)C3(C)C)[C@H]2O[C@@H]2OC(CO)[C@@H](O)C(O)[C@@H]2O)C(OC2O[C@@H](C)[C@H](O)C(O)[C@@H]2O)[C@@H](O)C1O (stereo partly specified) | 0.015 (≈ 0.00977 µM) | 0.009 (≈ 0.00586 µM) | 0.3 (≈ 0.195 µM) |  |  | 
11 | C[C@@H]1OC(O[C@H]2C(O)[C@@H](O)C(CO)O[C@H]2OC2[C@H](O)C(C(=O)O)O[C@@H](O[C@H]3CC[C@@]4(C)C(CC[C@]5(C)C4CC[C@]46O[C@H](O)[C@]7(C4CC(C)(C)[C@@H](O)[C@@H]7O)[C@H](O)C[C@]65C)C3(C)C)[C@H]2O[C@@H]2OC(CO)[C@@H](O)C(O)[C@@H]2O)C(OC2O[C@@H](C)[C@H](O)C(O)[C@@H]2O)[C@@H](O)C1O (stereo partly specified) | > 32 | > 32 | > 32 | >40 |  | 
12 | C[C@@H]1OC(O[C@H]2C(O)[C@@H](O)C(CO)O[C@H]2OC2[C@H](O)C(C(=O)O)O[C@@H](O[C@H]3CC[C@@]4(C)C(CC[C@]5(C)C4CC[C@]46O[C@H](O)[C@]7(C4CC(C)(C)[C@@H](OC(=O)c4ccccc4)[C@@H]7OC(=O)/C=C\c4ccccc4)[C@H](O)C[C@]65C)C3(C)C)[C@H]2O[C@@H]2OC(CO)[C@@H](O)C(O)[C@@H]2O)C(OC2O[C@@H](C)[C@H](O)C(O)[C@@H]2O)[C@@H](O)C1O (stereo partly specified) | 0.031 (≈ 0.0202 µM) | 0.018 (≈ 0.0117 µM) | 0.5 (≈ 0.326 µM) | 0.8 |  | 
13 | C/C=C(/C)C(=O)O[C@H]1[C@H](OC(=O)/C=C/c2ccccc2)[C@@]2(C=O)C(CC1(C)C)C1=CCC3[C@@]4(C)CC[C@H](O)C(C)(C)C4CC[C@@]3(C)[C@]1(C)C[C@H]2OC(C)=O (stereo partly specified) | > 32 | > 32 | > 32 |  |  | 
14 | STIBOGLUCONATE [listing 2 of 2 here] |  |  |  |  |  | 5.6
15 | C/C=C(/C)C(=O)O[C@H]1[C@H](OC(=O)/C=C/c2ccccc2)[C@@]23C(CC1(C)C)[C@]1(CCC4[C@@]5(C)CC[C@H](O[C@@H]6OC(C(=O)O)[C@@H](O)C(O[C@@H]7OC(CO)[C@H](O)C(O)[C@@H]7OC7O[C@@H](C)C(O)[C@H](O)C7OC7O[C@@H](C)[C@H](O)C(O)[C@@H]7O)[C@@H]6O[C@@H]6OC(CO)[C@@H](O)C(O)[C@@H]6O)C(C)(C)C5CC[C@@]4(C)[C@]1(C)C[C@H]2OC(C)=O)O[C@@H]3O (stereo partly specified) | 0.125 (≈ 0.0805 µM) | 0.041 (≈ 0.0264 µM) | 8 (≈ 5.15 µM) | >0.8 |  | 
16 | C/C=C(/C)C(=O)O[C@H]1[C@H](OC(=O)/C=C/c2ccccc2)[C@@]23C(CC1(C)C)[C@]1(CCC4[C@@]5(C)CC[C@H](O[C@@H]6OC(C(=O)O)[C@@H](O)C(O[C@@H]7OC(CO)[C@H](O)C(O)[C@@H]7OC7O[C@@H](C)C(O)[C@H](O)C7OC7O[C@@H](C)[C@H](O)C(O)[C@@H]7O)[C@@H]6O[C@@H]6OC(CO)[C@@H](O)C(O)[C@@H]6O)C(C)(C)C5CC[C@@]4(C)[C@]1(C)C[C@H]2O)O[C@@H]3O (stereo partly specified) | 0.021 (≈ 0.0139 µM) | 0.014 (≈ 0.00926 µM) | 0.1 (≈ 0.0662 µM) | 0.4 |  | 
17 | CC(=O)O[C@@H]1C[C@]2(C)[C@@]3(CCC4[C@@]5(C)CC[C@H](O[C@@H]6OC(C(=O)O)[C@@H](O)C(O[C@@H]7OC(CO)[C@H](O)C(O)[C@@H]7OC7O[C@@H](C)C(O)[C@H](O)C7OC7O[C@@H](C)[C@H](O)C(O)[C@@H]7O)[C@@H]6O[C@@H]6OC(CO)[C@@H](O)C(O)[C@@H]6O)C(C)(C)C5CC[C@]42C)O[C@H](O)[C@]12C3CC(C)(C)[C@@H](OC(=O)c1ccccc1)[C@@H]2OC(=O)/C=C/c1ccccc1 (stereo partly specified) | 0.125 (≈ 0.0793 µM) | 0.046 (≈ 0.0292 µM) | 8 (≈ 5.08 µM) | >0.8 |  | 
18 | C/C=C(/C)C(=O)O[C@H]1[C@H](OC(=O)/C=C\c2ccccc2)[C@@]2(C=O)C(CC1(C)C)C1=CCC3[C@@]4(C)CC[C@H](O)C(C)(C)C4CC[C@@]3(C)[C@]1(C)C[C@H]2O (stereo partly specified) | > 32 | 22 (≈ 31.4 µM) | > 32 |  |  | 
